Experimental data collected from several papers.
Cell line: MCF7
Effect on: cell growth or viability

| Compound | assay | setting | IC50 |
| --- | --- | --- | --- |
| CCN(CC)C/C=N/NC(=O)Nc1cc2c(Nc3ccc(F)c(Cl)c3)ncnc2cc1OC | MTT | 72 h | 3.28 µM |
| Oc1ncnc2cc(Nc3nc(-c4ccc(F)cc4)cs3)ccc12 | MTT | – | 3.71 µM |
| COc1ccnc(Nc2ccc3ncnc(Nc4cccc(C(F)(F)F)c4)c3c2)c1 | MTT | 24 h | 5.84 µM |
| Oc1ncnc2cc(Nc3nc(-c4ccc(Cl)cc4)cs3)ccc12 | MTT | – | 4.14 µM |
| O=c1c(O)c(-c2ccc(O)cc2)oc2cc(O)cc(O)c12 | WST-1 | 48 h | 27.2 µM |
| COc1cc2ncnc(Nc3ccc(F)c(Cl)c3)c2cc1NC(=O)N/N=C/c1cccn1CCN1CCCCC1 | MTT | 72 h | 2.18 µM |
| O=C(/C=C/c1ccccc1)c1ccccc1 | resazurin | 72 h | > 50 µM |
| C[C@H]1[C@@H](O)O[C@@H]2O[C@@]3(C)CC[C@H]4[C@H](C)CC[C@@H]1[C@@]24OO3 | CCK-8 | 48 h | > 50 µM |
| COc1cccc2c1C(=O)c1c(O)c3c(c(O)c1C2=O)C[C@@](O)(C(=O)CO)C[C@@H]3O[C@H]1C[C@H](N)[C@H](O)[C@H](C)O1 | – | 48 h | 1.2 µM |
| COc1cccc2c1C(=O)c1c(O)c3c(c(O)c1C2=O)C[C@@](O)(C(=O)CO)C[C@@H]3O[C@H]1C[C@H](N)[C@H](O)[C@H](C)O1 | MTT | – | 3.39 µM |
| O=C(/N=C1\S/C(=C\c2ccc(Cl)cc2)C(=O)N1C1CCCCC1)c1ccc2ccccc2c1 | – | 48 h | 6.93 µM |
| CN(C)C/C=C/C(=O)Nc1cc2c(Nc3ccc(F)c(Cl)c3)ncnc2cc1O[C@H]1CCOC1 | MTT | 72 h | 1.8 µM |
| CSc1ccc(-c2nc3ccc(C)cc3[nH]2)cc1 | MTT | 48 h | 45 µM |
| COCO[C@H]1C[C@H]2OC(C)(C)OC[C@]23[C@@H]2[C@@H](CC[C@]3(O)C1)[C@@]1(OCOC)CC[C@H](CO)[C@@]1(C)C[C@H]2OCOC | resazurin | 72 h | > 100 µM |
| COc1ccc(-c2nc3ccccc3[nH]2)cc1OC | MTT | 48 h | > 100 µM |
| O=C1C[C@@H](c2ccc(O)cc2)Oc2cc(O)cc(O)c21 | MTT | 48 h | 4.75 µM |
| COc1ccc(S(=O)(=O)NN=Cc2cn(CCN3CCOCC3)c3ccccc23)cc1 | MTT | 48 h | 62.8 µM |
| CS(=O)(=O)c1nc(N)n(-c2ccc(C(=O)O)cc2)n1 | MTT | – | 21.9 µM |
| Oc1c(I)cc(Cl)c2cccnc12 | MTT | 48 h | 50.2 µM |
| COc1cc(CNCC2CCNCC2)ccc1OCc1cccc(C)c1 | MTT | 72 h | > 100 µM |
| Cc1ccc2nc(-c3ccccc3O)[nH]c2c1 | MTT | 48 h | 18 µM |
| O=C(N/N=C/c1cccn1CCN1CCCCC1)Nc1cc2c(Nc3ccc(F)c(Cl)c3)ncnc2cc1O[C@H]1CCOC1 | MTT | 72 h | 2.41 µM |
| COc1cc(/C=N/c2nc(SC)nn2-c2ccc(C(=O)O)cc2)ccc1O | MTT | – | 29.4 µM |
| C=CCn1c(-c2ccc(Cl)c(Cl)c2)nc2ccccc21 | MTT | – | 50 µM |
| O=C1NC(c2ccccc2)(c2ccccc2)C(=O)N1Cc1cn(-c2c3ccccc3nc3ccccc23)nn1 | MTT | – | 42.7 µM |

| Compound | assay | setting | IC50 |
| --- | --- | --- | --- |
| COc1ccc(-c2nn(-c3ccc(S(C)(=O)=O)cc3)cc2C=N/N=c2\[nH]c(-c3ccc([N+](=O)[O-])cc3)cs2)cc1 | MTT | 48 h | 2.15 µM |
| CN1CCN(CCn2cccc2/C=N/NC(=O)Nc2cc3c(Nc4ccc(F)c(Cl)c4)ncnc3cc2O[C@H]2CCOC2)CC1 | MTT | 72 h | 2.42 µM |
| c1ccc(-c2ccccn2)nc1 | MTT | 48 h | > 50 µM |
| CN1CCN(CCCn2cccc2/C=N/NC(=O)Nc2cc3c(Nc4ccc(F)c(Cl)c4)ncnc3cc2O[C@H]2CCOC2)CC1 | MTT | 72 h | 2.12 µM |
| O=C(/C=C/c1ccc(O)c(O)c1)O[C@@H]1C[C@](O)(C(=O)O)C[C@@H](O)[C@H]1O | WST-1 | 48 h | 9.5 µM |
| CSc1nc(/N=C/c2cc(Br)ccc2O)n(-c2ccc(C(=O)O)cc2)n1 | MTT | – | 31.3 µM |
| Cc1ccc2nc(-c3ccc(N(C)C)cc3)[nH]c2c1 | MTT | 48 h | 47.7 µM |
| CC(C)Cc1ccc(-c2nn(-c3ccc(S(C)(=O)=O)cc3)cc2/C=N/N=c2\[nH]c(-c3ccc([N+](=O)[O-])cc3)cs2)cc1 | MTT | 48 h | 2.85 µM |
| O=C(N/N=C/c1cccn1CCCN1CCOCC1)Nc1cc2c(Nc3ccc(F)c(Cl)c3)ncnc2cc1O[C@H]1CCOC1 | MTT | 72 h | 5.57 µM |
| F[B-](F)(F)F.[Fe+3].c1cc[cH-]c1.c1cc[cH-]c1 | MTT | – | 150 µM |
| Cc1ccc2nc(-c3ccc(Cl)cc3)n(Cc3ccccc3)c2c1 | MTT | – | 5.66 µM |
| COc1ccc(C(=O)O[C@@H]2CN3Cc4c(cc5c(c4OC)OCO5)[C@@]24C=C[C@H](OC)C[C@@H]34)cc1 | WST-1 | – | > 10 µM |
| COc1cccc(-c2nc3ccc(C)cc3[nH]2)c1 | MTT | 48 h | 50.6 µM |
| O=S(=O)(Cc1ccccc1)NN=Cc1cn(CCN2CCOCC2)c2ccccc12 | MTT | 48 h | 62.5 µM |
| Clc1ccc(C[n+]2cn(CCc3ccccc3)c3ccccc32)cc1 | MTT | 72 h | 13 µM |
| O=C(/N=c1\scc(-c2ccccc2)n1C1CCCCC1)c1ccc2ccccc2c1 | – | 48 h | 17.3 µM |
| O=C1Nc2c(C(F)(F)F)cccc2C1(c1ccc(OC(F)(F)F)cc1)c1c(F)cc(O)cc1F (stereo not shown) | resazurin | 24 h | 0.549 µM |
| Cc1ccc2nc(-c3c4ccccc4cc4ccccc34)[nH]c2c1 | MTT | 48 h | 39 µM |
| CC(=O)O[C@H]1C(=O)[C@@]2(C)[C@H]([C@H](OC(=O)c3ccccc3)[C@]3(O)C[C@H](OC(=O)[C@H](O)[C@@H](NC(=O)c4ccccc4)c4ccccc4)C(C)=C1C3(C)C)[C@]1(OC(C)=O)CO[C@@H]1C[C@@H]2O | – | 72 h | 0.011 µM |
| CC(=O)O[C@H]1C(=O)[C@@]2(C)[C@H]([C@H](OC(=O)c3ccccc3)[C@]3(O)C[C@H](OC(=O)[C@H](O)[C@@H](NC(=O)c4ccccc4)c4ccccc4)C(C)=C1C3(C)C)[C@]1(OC(C)=O)CO[C@@H]1C[C@@H]2O | – | – | 1 µg/mL |
| COc1cc2ncnc(Nc3ccc(F)c(Cl)c3)c2cc1NC(=O)N/N=C/c1cccn1CCCN1CCN(C)CC1 | MTT | 72 h | 2.43 µM |
| O=S(=O)(NN=Cc1cn(CCN2CCOCC2)c2ccccc12)c1ccc2ccccc2c1 | MTT | 48 h | 29.9 µM |
| COc1ccc(-c2ccc3ncnc(Nc4cccc(C(F)(F)F)c4)c3c2)cc1 | MTT | 24 h | 11.7 µM |
| COc1cccc2c1C(=O)c1c(O)c3c(c(O)c1C2=O)C[C@@](O)(C(=O)CO)C[C@@H]3O[C@H]1C[C@H](N)[C@H](O)[C@H](C)O1 | resazurin | 72 h | 0.24 µM |
